Results taken from ChEMBL document CHEMBL5046217, “Discovery of New Imidazo[2,1-b]thiazole Derivatives as Potent Pan-RAF Inhibitors with Promising In Vitro and In Vivo Anti-melanoma Activity” (J Med Chem, 2021).
pIC50: −log10 of the molar value. Calls of active or inactive are those of the source. The rule behind the calls is not given here.

What was measured:
[1] = tested on: Panel colon (Carcinoma cell lines); test: Antiproliferative activity against human Panel colon (Carcinoma cell lines) assessed as cell growth inhibition measured after 48 hrs by SRB assay
UACC-62 [2] = test: Antiproliferative activity against human UACC-62 cells assessed as total growth inhibition measured after 48 hrs by SRB assay; conditions: UACC-62, 48 h
[3] = tested on: Panel CNS (Carcinoma cell lines); test: Antiproliferative activity against human Panel CNS (Carcinoma cell lines) assessed as cell growth inhibition measured after 48 hrs by SRB assay
[4] = tested on: Panel prostate (Carcinoma cell lines); test: Antiproliferative activity against human Panel prostate (Carcinoma cell lines) assessed as cell growth inhibition measured after 48 hrs by SRB assay
SK-MEL-5 [5] = test: Antiproliferative activity against human SK-MEL-5 cells assessed as total growth inhibition measured after 48 hrs by SRB assay; conditions: SK-MEL-5, 48 h
in vitro = conditions: human, BJ cells and Malme-3M cells
[6] = tested on: Panel ovarian (Carcinoma cell lines); test: Antiproliferative activity against human Panel ovarian (Carcinoma cell lines) assessed as cell growth inhibition measured after 48 hrs by SRB assay
SK-MEL-2 [7] = test: Antiproliferative activity against human SK-MEL-2 cells assessed as total growth inhibition measured after 48 hrs by SRB assay; conditions: SK-MEL-2, 48 h
[8] = Cytotoxicity against human BJ cells assessed as cell growth inhibition incubated for 48 hrs by MTT assay; assay type: toxicity, cell-based
How it was run: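 BJ1 normal skin fibroblasts were seeded at 10 × 10³ cells/well with compound in triplicate wells and grown in DMEM-F12 at 37 °C, 5% CO₂, across an eight-point dilution series. Growth inhibition was calculated as (1 − T/C) × 100, and IC50 was taken from the dose–response curve.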

[9] = Cytotoxicity against human L132 cells assessed as cell growth inhibition incubated for 48 hrs by MTT assay; assay type: toxicity, cell-based
[10] = tested on: Panel leukemia (Carcinoma cell lines); test: cells; conditions: Homo sapiens, 48 h, read-out: INH
[11] = tested on: Panel melanoma (Carcinoma cell lines); test: cells; conditions: Homo sapiens, 48 h, read-out: INH
Malme-3M [12] = test: Antiproliferative activity against human Malme-3M cells assessed as total growth inhibition measured after 48 hrs by SRB assay
[13] = tested on: Panel leukemia (Carcinoma cell lines); test: Antiproliferative activity against human Panel leukemia (Carcinoma cell lines) assessed as cell growth inhibition measured after 48 hrs by SRB assay
[14] = tested on: Panel breast (Carcinoma cell lines); test: Antiproliferative activity against human Panel breast (Carcinoma cell lines) assessed as cell growth inhibition measured after 48 hrs by SRB assay
UACC-62 [15] = test: Antiproliferative activity against human UACC-62 cells assessed as cell growth inhibition measured after 48 hrs by SRB assay; conditions: UACC-62, 48 h
[16] = tested on: Panel melanoma (Carcinoma cell lines); test: Antiproliferative activity against human Panel melanoma (Carcinoma cell lines) assessed as cell growth inhibition measured after 48 hrs by SRB assay
UACC-257 [17] = test: Antiproliferative activity against human UACC-257 cells assessed as total growth inhibition measured after 48 hrs by SRB assay; conditions: UACC-257, 48 h
M14 [18] = test: Antiproliferative activity against human M14 cells assessed as total growth inhibition measured after 48 hrs by SRB assay; conditions: M14, 48 h
SK-MEL-2 [19] = test: Antiproliferative activity against human SK-MEL-2 cells assessed as cell growth inhibition measured after 48 hrs by SRB assay; conditions: SK-MEL-2, 48 h
SK-MEL-28 [20] = test: Antiproliferative activity against human SK-MEL-28 cells assessed as total growth inhibition measured after 48 hrs by SRB assay; conditions: SK-MEL-28, 48 h
[21] = tested on: Panel ovarian (Carcinoma cell lines); test: cells; conditions: Homo sapiens, 48 h, read-out: INH
Malme-3M [22] = test: Antiproliferative activity against human Malme-3M cells assessed as cell growth inhibition measured after 48 hrs by SRB assay
LOX IMVI [23] = test: Antiproliferative activity against human LOX IMVI cells assessed as total growth inhibition measured after 48 hrs by SRB assay
UACC-257 [24] = test: Antiproliferative activity against human UACC-257 cells assessed as cell growth inhibition measured after 48 hrs by SRB assay; conditions: UACC-257, 48 h
MDA-MB-435 [25] = test: Antiproliferative activity against human MDA-MB-435 cells assessed as total growth inhibition measured after 48 hrs by SRB assay; conditions: MDA-MB-435, 48 h
SK-MEL-5 [26] = test: Antiproliferative activity against human SK-MEL-5 cells assessed as cell growth inhibition measured after 48 hrs by SRB assay; conditions: SK-MEL-5, 48 h
NSCLC = test: Antiproliferative activity against human NSCLC cell line assessed as cell growth inhibition measured after 48 hrs by SRB assay
[27] = tested on: Panel colon (Carcinoma cell lines); test: cells; conditions: Homo sapiens, 48 h, read-out: INH
MDA-MB-435 [28] = test: Antiproliferative activity against human MDA-MB-435 cells assessed as cell growth inhibition measured after 48 hrs by SRB assay; conditions: MDA-MB-435, 48 h
[29] = molecular target: RAF proto-oncogene serine/threonine-protein kinase (Homo sapiens, UniProt P04049); test: Inhibition of human wild type CRAF using myelin basic protein as substrate in presence of [gamma-33P]ATP incubated for 40 mins by scintillation counting method
M14 [30] = test: Antiproliferative activity against human M14 cells assessed as cell growth inhibition measured after 48 hrs by SRB assay; conditions: M14, 48 h
LOX IMVI [31] = test: Antiproliferative activity against human LOX IMVI cells assessed as cell growth inhibition measured after 48 hrs by SRB assay
[32] = tested on: Panel renal (Carcinoma cell lines); test: Antiproliferative activity against human Panel renal (Carcinoma cell lines) assessed as cell growth inhibition measured after 48 hrs by SRB assay
SK-MEL-28 [33] = test: Antiproliferative activity against human SK-MEL-28 cells assessed as cell growth inhibition measured after 48 hrs by SRB assay; conditions: SK-MEL-28, 48 h
A-375 [34] = test: Inhibition of Pan-Raf in human A-375 cells assessed as reduction in ERK phosphorylation at 5 uM measured after 24 hrs by immunoblot assay; assay type: cell-based
How it was run: (§1)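 A375 cells were treated for 24 h, including at 5 μM alongside vemurafenib. Cells were lysed in RIPA buffer with phosphatase and protease inhibitors, separated by SDS-PAGE and blotted to PVDF. Blots were probed for phospho-MEK1/2, phospho-ERK1/2, total MEK and total ERK, with chemiluminescent detection.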

A-375 [35] = test: Inhibition of Pan-Raf in human A-375 cells assessed as reduction in MEK phosphorylation at 5 uM measured after 24 hrs by immunoblot assay; assay type: cell-based; how it was run: as §1
[36] = Stability in rat plasma assessed as parent compound remaining at 10 uM measured after 30 mins by LC-MS analysis; assay type: ADME, cell-free; conditions: read-out: Stability
How it was run: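 About 10 μM compound shaken in human or rat plasma at 37 °C for 30 and 120 min. Acetonitrile added, samples centrifuged at 4 °C, and remaining parent in the supernatant quantified by LC−MS. Procaine and diltiazem run as references.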

[37] = molecular target: Serine/threonine-protein kinase B-raf (Homo sapiens, UniProt P15056, V600E); test: Inhibition of human BRAF V600E mutant using myelin basic protein as substrate in presence of [gamma-33P]ATP incubated for 40 mins by scintillation counting method
How it was run: (§2)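 Radiometric kinase assay run at Reaction Biology. Kinase (5−10 mU) in 25 mM Tris pH 7.5, 0.02 mM EGTA, 10 mM magnesium acetate with 0.66 mg/mL myelin basic protein and [γ-33P]ATP at 1 μM ATP. Reaction started with Mg-ATP and run 40 min at room temperature, then stopped with 3% phosphoric acid. Spotted on P30 filtermat, washed, scintillation counted.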

[38] = molecular target: Serine/threonine-protein kinase B-raf (Homo sapiens, UniProt P15056); test: Inhibition of human wild type BRAF using myelin basic protein as substrate in presence of [gamma-33P]ATP incubated for 40 mins by scintillation counting method; how it was run: as §2
Serine/threonine-protein kinase B-raf (Homo sapiens, UniProt P15056), sequence (P15056 whole entry): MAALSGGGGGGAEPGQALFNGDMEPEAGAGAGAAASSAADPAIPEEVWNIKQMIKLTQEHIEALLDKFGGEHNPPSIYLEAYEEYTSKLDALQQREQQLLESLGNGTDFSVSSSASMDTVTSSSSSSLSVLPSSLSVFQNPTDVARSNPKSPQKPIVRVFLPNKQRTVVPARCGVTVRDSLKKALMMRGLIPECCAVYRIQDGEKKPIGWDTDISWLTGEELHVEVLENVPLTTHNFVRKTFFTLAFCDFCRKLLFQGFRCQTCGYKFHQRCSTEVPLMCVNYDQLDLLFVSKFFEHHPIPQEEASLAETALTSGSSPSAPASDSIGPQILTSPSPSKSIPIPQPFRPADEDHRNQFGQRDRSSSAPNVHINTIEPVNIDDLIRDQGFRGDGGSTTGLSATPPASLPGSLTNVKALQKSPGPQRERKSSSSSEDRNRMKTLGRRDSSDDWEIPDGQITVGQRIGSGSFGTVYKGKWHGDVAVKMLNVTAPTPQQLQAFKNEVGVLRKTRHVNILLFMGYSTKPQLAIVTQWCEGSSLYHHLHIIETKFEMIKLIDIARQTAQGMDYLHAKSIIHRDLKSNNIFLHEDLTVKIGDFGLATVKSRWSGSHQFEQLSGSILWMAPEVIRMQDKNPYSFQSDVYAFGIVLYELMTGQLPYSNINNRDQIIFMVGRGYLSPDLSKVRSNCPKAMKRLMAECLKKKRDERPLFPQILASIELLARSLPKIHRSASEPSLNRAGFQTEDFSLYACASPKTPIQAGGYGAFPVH

RAF proto-oncogene serine/threonine-protein kinase, sequence (P04049 whole entry): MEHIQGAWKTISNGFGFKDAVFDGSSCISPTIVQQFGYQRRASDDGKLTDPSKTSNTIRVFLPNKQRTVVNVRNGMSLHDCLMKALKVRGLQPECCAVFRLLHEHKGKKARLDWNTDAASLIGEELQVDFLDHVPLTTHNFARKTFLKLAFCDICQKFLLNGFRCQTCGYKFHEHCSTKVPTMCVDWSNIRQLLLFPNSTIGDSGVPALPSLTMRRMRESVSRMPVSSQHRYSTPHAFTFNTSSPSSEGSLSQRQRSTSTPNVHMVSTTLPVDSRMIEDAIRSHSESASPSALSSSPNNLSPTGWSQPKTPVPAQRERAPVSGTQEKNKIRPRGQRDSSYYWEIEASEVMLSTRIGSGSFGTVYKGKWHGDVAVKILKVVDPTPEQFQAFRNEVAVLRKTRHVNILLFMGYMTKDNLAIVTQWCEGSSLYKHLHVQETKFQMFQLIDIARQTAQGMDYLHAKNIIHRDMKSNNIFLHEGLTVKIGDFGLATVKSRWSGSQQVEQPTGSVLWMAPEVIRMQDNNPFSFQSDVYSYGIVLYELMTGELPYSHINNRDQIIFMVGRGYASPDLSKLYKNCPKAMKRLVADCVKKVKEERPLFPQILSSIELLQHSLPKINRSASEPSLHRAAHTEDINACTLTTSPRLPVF
Serine/threonine-protein kinase B-raf (Homo sapiens, UniProt P15056, V600E), sequence (P15056 2-766 V600E limits assumed): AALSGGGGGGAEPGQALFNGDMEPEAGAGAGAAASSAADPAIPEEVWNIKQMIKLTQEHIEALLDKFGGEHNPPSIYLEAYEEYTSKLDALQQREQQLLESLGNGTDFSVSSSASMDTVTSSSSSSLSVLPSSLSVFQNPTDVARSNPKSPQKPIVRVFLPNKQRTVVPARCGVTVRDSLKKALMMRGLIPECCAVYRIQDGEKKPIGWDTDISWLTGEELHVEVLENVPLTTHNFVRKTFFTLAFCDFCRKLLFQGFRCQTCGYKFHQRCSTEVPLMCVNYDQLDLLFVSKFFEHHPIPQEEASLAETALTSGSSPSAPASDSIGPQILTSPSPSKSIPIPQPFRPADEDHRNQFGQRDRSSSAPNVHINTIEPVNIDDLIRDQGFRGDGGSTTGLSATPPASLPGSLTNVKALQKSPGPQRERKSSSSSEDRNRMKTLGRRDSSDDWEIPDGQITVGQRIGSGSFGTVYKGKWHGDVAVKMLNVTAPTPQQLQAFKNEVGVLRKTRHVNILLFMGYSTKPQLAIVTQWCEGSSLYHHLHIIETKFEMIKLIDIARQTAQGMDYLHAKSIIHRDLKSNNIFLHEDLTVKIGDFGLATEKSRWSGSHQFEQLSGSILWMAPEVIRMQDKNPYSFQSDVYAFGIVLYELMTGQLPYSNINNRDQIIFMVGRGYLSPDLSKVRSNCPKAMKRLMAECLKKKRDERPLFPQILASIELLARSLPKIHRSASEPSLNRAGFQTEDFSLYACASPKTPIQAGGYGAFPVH

COc1ccc(S(=O)(=O)NCCNc2nccc(-c3c(-c4ccccc4)nc4sccn34)n2)cc1
pIC50 [1]: 5.66 | TGI (UACC-62 [2]): > 100 µM | pIC50 [3]: 5.19 | pIC50 [4]: 5.61 | TGI (SK-MEL-5 [5]): > 100 µM | selectivity ratio (in vitro): 6.4 | pIC50 [6]: 5.45 | TGI (SK-MEL-2 [7]): > 100 µM | IC50 at 48 h [8]: 55.6 µM | IC50 at 48 h [9]: 60.2 µM | inhibition at 10 µM [10]: 81.3% | inhibition at 10 µM [11]: 83.8% | TGI (Malme-3M [12]): > 100 µM | pIC50 [13]: 5.52 | pIC50 [14]: 4.88 | pIC50 (UACC-62 [15]): 5.96 | pIC50 [16]: 5.39 | TGI (UACC-257 [17]): > 100 µM | TGI (M14 [18]): > 100 µM | pIC50 (SK-MEL-2 [19]): 5.31 | TGI (SK-MEL-28 [20]): > 100 µM | inhibition at 10 µM [21]: 73.2% | pIC50 (Malme-3M [22]): 5.06 | TGI (LOX IMVI [23]): > 100 µM | pIC50 (UACC-257 [24]): 5.19 | TGI (MDA-MB-435 [25]): > 100 µM | pIC50 (SK-MEL-5 [26]): 5.77 | pIC50 (NSCLC): 5.27 | inhibition at 10 µM [27]: 76.7% | pIC50 (MDA-MB-435 [28]): 5.92 | pIC50 [29]: 6.76 | pIC50 (M14 [30]): 5.57 | pIC50 (LOX IMVI [31]): 5.41 | pIC50 [32]: 5.43 | pIC50 (SK-MEL-28 [33]): 5.24

CCCS(=O)(=O)Nc1ccc(F)c(C(=O)c2c[nH]c3ncc(-c4ccc(Cl)cc4)cc23)c1F
inhibition (A-375 [34]): Active | inhibition (A-375 [35]): Active

CCN(CC)CCOC(=O)c1ccc(N)cc1 [PROCAINE]
remaining at 0.5 h, 10 µM [36]: 84.9%

COc1cccc(-c2nc3sccn3c2-c2ccnc(NCCNS(=O)(=O)c3ccc4ccccc4c3)n2)c1
pIC50 [37]: 6.77 | pIC50 [38]: 6.04 | inhibition at 10 µM [27]: 83.1% | pIC50 [29]: 6.72
